Source: ChEMBL document CHEMBL1122910, “Syntheses and evaluation as antifolates of MTX analogues derived from 2, omega-diaminoalkanoic acids” (J Med Chem, 1985)

Key:
L1210 [1] = assay: Antitumor activity L1210 cell line as cell membrane transport activity; type: functional, cell-based; settings: Mus musculus
L1210 [2] = assay: Antitumor activity against L1210 cell line as cell membrane transport activity; type: functional, Mus musculus
Dihydrofolate reductase = target: T1, Dihydrofolate reductase (Mus musculus, UniProt P00375); assay: In vitro inhibitory activity against Dihydrofolate reductase in L1210 cell in mice; type: cell-based
T1 sequence (P00375 whole entry): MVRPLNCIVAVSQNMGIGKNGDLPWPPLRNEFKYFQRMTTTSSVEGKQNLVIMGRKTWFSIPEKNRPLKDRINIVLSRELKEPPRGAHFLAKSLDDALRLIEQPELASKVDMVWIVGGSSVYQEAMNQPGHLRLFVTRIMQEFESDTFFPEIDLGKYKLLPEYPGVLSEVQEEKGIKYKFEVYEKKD

L1210 [3] = assay: Inhibition of L1210 cell growth in mice.; type: functional, cell-based; settings: Mus musculus
Mus musculus [4] = assay: Antitumor activity in mice with L1210 Leukemia and percentage increase in life span was reported for 3 mice x 2 experiments at a dose of 432 mg/Kg; type: functional
Procedure, shortened: (§1)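 L1210 leukemia-bearing mice dosed on a q2d × 5 schedule. Untreated controls were 5 mice × 12 experiments. Read-outs were MST (days ± SD), % ILS versus control, and body weight at termination (g ± SD).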

Mus musculus [5] = assay: Antitumor activity in mice with L1210 Leukemia and weight at termination of the therapy was reported for 3 mice x 2 experiments at a dose of 432 mg/Kg.; type: functional
L1210 [6] = assay: (§2) In vitro antitumor activity against L1210 cell line.; type: functional, cell-based; settings: Mus musculus
L1210 [7] = assay: as §2; type: functional, Mus musculus
Ehrlich [8] = assay: In vitro antitumor activity against Erlich cell line.; type: functional, Mus musculus
Mus musculus [9] = assay: Antitumor activity in mice with L1210 Leukemia and […] (MST) in days was reported for 3 mice x 2 experiments at a dose of 432 mg/Kg.; type: functional; procedure, shortened: as §1
Epithelial cell line = assay: (§3) In vitro antitumor activity against epithelial cell line.; type: functional, Mus musculus
[10] = In vitro antitumor activity against S180 cells.; type: functional, Mus musculus, CCRF S-180
P388 = assay: In vivo antitumor activity as increase in life span in mice with P388 10E6 tumor cell implanted intraperitoneally; type: functional, Mus musculus
CCRF S-180 = assay: In vitro antitumor activity against S180 cell line.; type: functional, Mus musculus
L1210 [11] = assay: In vivo antitumor activity as increase in life span in mice with L1210 10E6 tumor cell implanted intraperitoneally; optimal dose is 12 mg/kg.; type: functional; settings: Mus musculus, L1210, ip, route intraperitoneal
Mus musculus [12] = species: Mus musculus; assay: Antitumor activity against L1210 cell […]; type: functional
Mus musculus [13] = assay: Antitumor activity in mice with L1210 Leukemia and percentage increase in life span was reported for 5 mice x 12 experiments at a dose of 15 mg/Kg
Epithelial cell = assay: as §3; type: functional, Mus musculus
Mus musculus [14] = assay: Antitumor activity in mice with L1210 Leukemia and weight at termination of the therapy was reported for 5 mice x 12 experiments at a dose of 15 mg/kg.; type: functional
Ehrlich [15] = assay: In vitro antitumor activity against Erlich cell line,; type: functional, Mus musculus
L1210 [16] = assay: In vivo antitumor activity as increase in life span in mice with L1210 10E6 tumor cell implanted intraperitoneally; optimal dose is 768 mg/kg.; type: functional; settings: Mus musculus, L1210, ip, route intraperitoneal
Mus musculus [17] = assay: Antitumor activity in mice with L1210 Leukemia and […] (MST) in days was reported for 3 mice x 2 experiments at a dose of 144 mg/kg.; type: functional; procedure, shortened: as §1
Mus musculus [18] = assay: Antitumor activity in mice with L1210 Leukemia and weight at termination of the therapy was reported for 3 mice x 2 experiments at a dose of 144 mg/kg.; type: functional
Mus musculus [19] = assay: Antitumor activity in mice with L1210 Leukemia and percentage increase in life span was reported for 3 mice x 2 experiments at a dose of 144 mg/kg; type: functional; procedure, shortened: as §1

SMILES	Efflux Ki (L1210 [1])	Influx Ki (L1210 [2])	Ki (Dihydrofolate reductase)	IC50 (L1210 [3])	further results
CN(Cc1cnc2nc(N)nc(N)c2n1)c1ccc(C(=O)NC(CNC(=O)c2ccc(Cl)cc2)C(=O)O)cc1 (stereo not given)	0.255 min⁻¹	7430 nM	0.00498 nM	11.9 nM	–
CN(Cc1cnc2nc(N)nc(N)c2n1)c1ccc(C(=O)NC(CCCN)C(=O)O)cc1 (stereo not given)	–	–	–	507 nM	–
CN(Cc1cnc2nc(N)nc(N)c2n1)c1ccc(C(=O)NC(CCNC(N)=O)C(=O)O)cc1 (stereo not given)	–	–	0.004 nM	21.8 nM	ILS at 432 mg/kg (Mus musculus [4]): 33%; Weight (Mus musculus [5]): 21.6 g; Efflux Ki (L1210 [6]): 0.19 min⁻¹; Influx Ki (L1210 [7]): 17300 nM; Influx Ki (Ehrlich [8]): 15900 nM; MST (Mus musculus [9]): 9.3 days; Influx Ki (Epithelial cell line): >500000 nM; Influx Ki [10]: 24600 nM
CCOC(=O)C(CNC(=O)N(C)N=O)NC(=O)c1ccc(N(C)Cc2cnc3nc(N)nc(N)c3n2)cc1 (stereo not given)	0.298 min⁻¹	42400 nM	6.35 nM	3650 nM	ILS (P388): 58%
CN(Cc1cnc2nc(N)nc(N)c2n1)c1ccc(C(=O)NC(CNC(=O)NC(CCC(=O)O)C(=O)O)C(=O)O)cc1 (stereo not given)	0.234 min⁻¹	16400 nM	0.00471 nM	200 nM	–
CN(Cc1cnc2nc(N)nc(N)c2n1)c1ccc(C(=O)NC(CNC(N)=O)C(=O)O)cc1 (stereo not given)	–	–	35 nM	9.4 nM	ILS at 432 mg/kg (Mus musculus [4]): 129%; Weight (Mus musculus [5]): 16 g; Efflux Ki (L1210 [6]): 0.25 min⁻¹; Influx Ki (L1210 [7]): 11600 nM; Influx Ki (Ehrlich [8]): 12500 nM; MST (Mus musculus [9]): 16.3 days; Influx Ki (Epithelial cell line): >500000 nM; Influx Ki (CCRF S-180): 11600 nM
CN(Cc1cnc2nc(N)nc(N)c2n1)c1ccc(C(=O)NC(CCCNC(=O)OC(C)(C)C)C(=O)O)cc1 (stereo not given)	–	–	–	97 nM	–
CN(Cc1cnc2nc(N)nc(N)c2n1)c1ccc(C(=O)N[C@@H](CCC(=O)O)C(=O)O)cc1 [METHOTREXATE]	0.203 min⁻¹	4570 nM	–	3.28 nM	ILS at 12 mg/kg (L1210 [11]): 173%; IC50 (Mus musculus [12]): 3.28 nM; ILS at 15 mg/kg (Mus musculus [13]): 152%; Effllux (L1210 [7]): 0.23 min⁻¹; Influx Ki (L1210 [7]): 3700 nM; Influx Ki (Epithelial cell): 339000 nM; Influx Ki (CCRF S-180): 11400 nM; Weight (Mus musculus [14]): 19.8 g; Influx Ki (Ehrlich [15]): 10100 nM
CN(Cc1cnc2nc(N)nc(N)c2n1)c1ccc(C(=O)NC(CCNC(=O)c2ccc(Cl)cc2)C(=O)O)cc1 (stereo not given)	1.21 min⁻¹	4670 nM	0.00642 nM	27.3 nM	–
CN(Cc1cnc2nc(N)nc(N)c2n1)c1ccc(C(=O)NC(CCCNC(=O)c2ccc(Cl)cc2)C(=O)O)cc1 (stereo not given)	0.437 min⁻¹	4320 nM	0.00531 nM	1.71 nM	ILS at 768 mg/kg (L1210 [16]): 104%
CNC(=O)NCC(NC(=O)c1ccc(N(C)Cc2cnc3nc(N)nc(N)c3n2)cc1)C(=O)O (stereo not given)	–	–	14.2 nM	34.3 nM	Efflux Ki (L1210 [6]): 0.27 min⁻¹; MST (Mus musculus [17]): 7 days; Weight (Mus musculus [18]): 20 g; Influx Ki (L1210 [7]): 16700 nM; Influx Ki (Ehrlich [8]): 13400 nM; Influx Ki (Epithelial cell line): >500000 nM; Influx Ki (CCRF S-180): 19700 nM; ILS at 144 mg/kg (Mus musculus [19]): 12%
CN(Cc1cnc2nc(N)nc(N)c2n1)c1ccc(C(=O)NC(CN)C(=O)O)cc1 (stereo not given)	–	–	–	1030 nM	–
CCOC(=O)C(CNC(=O)N(CCCl)N=O)NC(=O)c1ccc(N(C)Cc2cnc3nc(N)nc(N)c3n2)cc1 (stereo not given)	0.202 min⁻¹	46900 nM	3.24 nM	2900 nM	ILS (P388): 113%
CN(Cc1cnc2nc(N)nc(N)c2n1)c1ccc(C(=O)NC(CNC(=O)OC(C)(C)C)C(=O)O)cc1 (stereo not given)	–	–	–	440 nM	–
CN(Cc1cnc2nc(N)nc(N)c2n1)c1ccc(C(=O)NC(CCNC(=O)OC(C)(C)C)C(=O)O)cc1 (stereo not given)	–	–	–	333 nM	–
CN(Cc1cnc2nc(N)nc(N)c2n1)c1ccc(C(=O)NC(CCN)C(=O)O)cc1 (stereo not given)	–	–	–	1360 nM	–
